We go through 4 compounds from paper PMC12418302 (Journal of Natural Products, 2025).

The target of one data set is α-chymotrypsin (Bos taurus, UniProt P00766). Briefly: Chymotrypsin inhibition assay. It is filed as biochemical. In a few lines: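 α-Chymotrypsin, added as a 10 U/mL solution in kit assay buffer, was preincubated with test compound from a DMSO dilution series (10 μM to 1 nM) for 15 min at room temperature. A reference micropeptin served as positive control. A working reagent of 1% substrate in assay buffer was added, and fluorescence (ex/em 485/530 nm) was read every 30 s for 30 min. IC50 was calculated from the data.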

Data set [1] deals with T1, human neutrophil elastase (Homo sapiens, UniProt P08246).
T1 sequence (P08246 30-267): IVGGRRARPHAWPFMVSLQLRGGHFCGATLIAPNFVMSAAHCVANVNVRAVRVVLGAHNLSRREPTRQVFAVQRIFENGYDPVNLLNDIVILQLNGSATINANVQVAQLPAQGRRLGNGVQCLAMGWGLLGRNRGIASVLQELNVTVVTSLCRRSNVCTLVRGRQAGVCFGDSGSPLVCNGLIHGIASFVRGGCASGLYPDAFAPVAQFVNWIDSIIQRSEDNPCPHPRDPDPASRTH
Put plainly: Neutrophil elastase inhibition assay. The note with it: dilution series 10 μM to 1 nM; general statement covering both protease assays. Type of data set: biochemical.

A further data set has as its system zebrafish. To be noted: in vivo; cited from earlier work.
A further data set has as its system chymotrypsin. The note with it: read-out: IC50, chymotrypsin inhibition; literature value; cited from earlier work.

For the compound Micropeptin 996 (D-Gln) [Compound 4], at α-chymotrypsin (up to a concentration of 10 μM), the “chymotrypsin inhibition (in words)” value is listed as “not active”.

With Micropeptin 982 (L-Ser) [Compound 2], the “chymotrypsin inhibitory activity (in words)” value at α-chymotrypsin (dilution series 10 μM to 1 nM) is given as “no inhibition was observed”. The “inhibitory activity (in words), neutrophil elastase” value in data set [1] is “lacked any inhibitory activity”.

In the case of `CCCCCC(=O)N[C@@H](CC(=O)O)C(=O)N[C@H]1C(=O)N[C@@H](CCCN=C(N)N)C(=O)NC2CCC(O)N(C2=O)[C@@H]([C@H](C)CC)C(=O)N(C)[C@@H](Cc2ccc(O)cc2)C(=O)N[C@@H]([C@@H](C)CC)C(=O)O[C@@H]1C` (some centres unmarked) [micropeptin K139], the “share of the overall mortality attributed to the compound” value in the data set on zebrafish was 52%.

Usually IC50 stands for the concentration needed to halve the response being measured. With Microviridin 1777, the IC50 with chymotrypsin is 100 nM.
